Test results reported in ChEMBL document CHEMBL1212913, “Quinazolin-4-one derivatives: A novel class of noncompetitive NR2C/D subunit-selective N-methyl-D-aspartate receptor antagonists” (J Med Chem, 2010).

Experiments:
[1] = target: Glutamate NMDA receptor; Grin1/Grin2a (Rattus norvegicus, UniProt P35439+Q00959); assay: Antagonist activity at rat recombinant NR1-NR2A receptor expressed in Xenopus oocytes at holding potential of -40mV by two-electrode voltage-clamp electrophysiology; assay type: functional, cell-based, Oocyte; details: read-out: IC50
Method in brief: (§1)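 Oocytes expressing rat NR1-1a with NR2A, NR2B, NR2C or NR2D, clamped at −40 mV in Ba2+/HEPES recording solution pH 7.4, 23°C. Current evoked by 100 μM glutamate plus 30 μM glycine. Final DMSO 0.05-0.5%, 5-7 inhibitor concentrations, ≥4 oocytes each. IC50 from Hill fit of normalized mean composite data. […] Some NR2A oocytes given BAPTA-AM or K-BAPTA.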

Rattus norvegicus [2] = species on record: Rattus norvegicus; assay: Selectivity ratio of IC50 for rat recombinant GLuR1 to IC50 for rat recombinant NR1-NR2D receptor
Method in brief: (§2)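 Ratio of fitted IC50 values, either NR2A/NR2D or GluR1/NR2D, from two-electrode voltage-clamp Hill fits in oocytes. Where noted, calculated from IC50 values rounded to the nearest μM.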

[3] = target: Glutamate NMDA receptor; Grin1/Grin2c (Rattus norvegicus, UniProt P35439+Q00961); assay: Antagonist activity at rat recombinant NR1-NR2C receptor expressed in Xenopus oocytes at holding potential of -40mV by two-electrode voltage-clamp electrophysiology; assay type: functional, cell-based, Oocyte; method in brief: as §1
[4] = target: Ionotropic glutamate receptor NMDA 1/2D (Rattus norvegicus, UniProt P35439+Q62645); assay: Antagonist activity at rat recombinant NR1-NR2D receptor expressed in Xenopus oocytes at holding potential of -40mV by two-electrode voltage-clamp electrophysiology; assay type: functional, cell-based, Oocyte
Method in brief: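 Oocytes expressing rat NR1-1a with NR2A, NR2B, NR2C or NR2D, clamped at −40 mV in Ba2+/HEPES recording solution pH 7.4, 23°C. Current evoked by 100 μM glutamate plus 30 μM glycine. Final DMSO 0.05-0.5%, 5-7 inhibitor concentrations, ≥4 oocytes each. IC50 from Hill fit of normalized mean composite data. Some NR2A oocytes given BAPTA-AM or K-BAPTA.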

Glutamate receptor 1 = Glutamate receptor 1 (Rattus norvegicus, UniProt P19490); assay: Antagonist activity at rat recombinant GLuR1 expressed in Xenopus oocytes assessed as inhibition of glutamate-induced current by two-electrode voltage-clamp electrophysiology; assay type: functional, cell-based, Oocyte
Method in brief: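 Two-electrode voltage clamp at −40 mV on Xenopus oocytes expressing rat GluR1, perfused with 90 NaCl, 1.0 KCl, 0.5 BaCl2, 0.005 EDTA, 10 HEPES (mM), pH 7.4, 23°C; activated by 100 μM glutamate. From 20 mM DMSO stocks, 5-7 concentrations, ≥4 oocytes each. Hill fit to mean composite curves normalized to control, minimum usually fixed at 0. Response >75% at 100 μM reported as >300 μM.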

[5] = target: Glutamate receptor ionotropic, kainate 2 (Rattus norvegicus, UniProt P42260); assay: Antagonist activity at rat recombinant GLuR6 expressed in Xenopus oocytes assessed as inhibition of glutamate-induced current by two-electrode voltage-clamp electrophysiology; assay type: functional, cell-based; details: oocyte
Method in brief: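 Rat GluR6 expressed in Xenopus oocytes, pretreated with 10 μM concanavalin A for 10 min, then activated by 100 μM glutamate. Cells were held at −40 mV in 90 mM NaCl, 1.0 KCl, 0.5 BaCl2, 0.005 EDTA and 10 HEPES, pH 7.4, at 23°C. Compounds were diluted from 20 mM DMSO stocks, final DMSO 0.05-0.5%. Concentration-effect curves were recorded.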

[6] = target: Glutamate NMDA receptor; Grin1/Grin2b (Rattus norvegicus, UniProt P35439+Q00960); assay: Antagonist activity at rat recombinant NR1-NR2B receptor expressed in Xenopus oocytes at holding potential of -40mV by two-electrode voltage-clamp electrophysiology; assay type: functional, cell-based, Oocyte; details: read-out: IC50; method in brief: as §1
Rattus norvegicus [7] = species on record: Rattus norvegicus; assay: Selectivity ratio of IC50 for rat recombinant NR1-NR2A receptor to IC50 for rat recombinant NR1-NR2D receptor; method in brief: as §2

Glutamate NMDA receptor; Grin1/Grin2a, sequence (Q00959 whole entry, other chains not shown): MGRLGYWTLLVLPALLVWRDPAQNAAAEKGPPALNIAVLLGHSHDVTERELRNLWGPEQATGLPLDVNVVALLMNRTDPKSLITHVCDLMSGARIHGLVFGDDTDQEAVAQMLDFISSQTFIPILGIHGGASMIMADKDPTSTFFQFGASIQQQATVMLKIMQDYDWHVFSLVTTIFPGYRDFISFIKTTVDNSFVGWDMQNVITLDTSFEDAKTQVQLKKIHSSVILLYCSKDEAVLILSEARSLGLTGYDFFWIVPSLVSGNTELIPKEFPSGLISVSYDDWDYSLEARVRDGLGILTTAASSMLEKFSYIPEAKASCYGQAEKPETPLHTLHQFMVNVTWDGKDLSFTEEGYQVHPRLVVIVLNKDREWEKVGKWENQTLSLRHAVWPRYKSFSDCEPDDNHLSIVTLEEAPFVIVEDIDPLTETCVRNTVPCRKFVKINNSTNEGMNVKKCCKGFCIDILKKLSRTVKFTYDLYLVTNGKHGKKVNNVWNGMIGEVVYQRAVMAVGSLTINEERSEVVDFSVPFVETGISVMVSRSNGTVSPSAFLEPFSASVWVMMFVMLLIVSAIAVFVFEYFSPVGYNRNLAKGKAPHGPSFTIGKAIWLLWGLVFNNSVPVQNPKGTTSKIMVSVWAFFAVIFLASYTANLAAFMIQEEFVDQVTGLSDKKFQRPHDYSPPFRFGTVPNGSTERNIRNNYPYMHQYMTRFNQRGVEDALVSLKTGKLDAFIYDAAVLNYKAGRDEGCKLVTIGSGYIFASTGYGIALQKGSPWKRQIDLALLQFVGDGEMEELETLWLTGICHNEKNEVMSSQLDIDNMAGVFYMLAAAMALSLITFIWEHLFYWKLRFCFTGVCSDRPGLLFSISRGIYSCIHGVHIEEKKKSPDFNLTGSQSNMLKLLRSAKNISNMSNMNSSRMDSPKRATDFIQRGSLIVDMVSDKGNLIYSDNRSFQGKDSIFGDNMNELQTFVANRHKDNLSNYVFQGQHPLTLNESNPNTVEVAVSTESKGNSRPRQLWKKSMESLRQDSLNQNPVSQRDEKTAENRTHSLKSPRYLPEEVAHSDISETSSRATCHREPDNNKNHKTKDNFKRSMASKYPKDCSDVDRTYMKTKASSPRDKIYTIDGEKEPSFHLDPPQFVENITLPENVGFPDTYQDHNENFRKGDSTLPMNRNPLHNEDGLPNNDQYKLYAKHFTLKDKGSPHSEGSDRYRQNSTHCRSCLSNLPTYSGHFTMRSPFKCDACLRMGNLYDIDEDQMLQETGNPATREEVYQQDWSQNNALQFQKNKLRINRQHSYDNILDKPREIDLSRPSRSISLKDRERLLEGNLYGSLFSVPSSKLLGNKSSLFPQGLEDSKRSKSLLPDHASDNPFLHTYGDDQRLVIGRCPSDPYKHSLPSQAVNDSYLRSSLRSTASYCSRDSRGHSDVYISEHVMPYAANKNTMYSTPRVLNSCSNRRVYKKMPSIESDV
Glutamate NMDA receptor; Grin1/Grin2c, sequence (Q00961 whole entry, other chains not shown): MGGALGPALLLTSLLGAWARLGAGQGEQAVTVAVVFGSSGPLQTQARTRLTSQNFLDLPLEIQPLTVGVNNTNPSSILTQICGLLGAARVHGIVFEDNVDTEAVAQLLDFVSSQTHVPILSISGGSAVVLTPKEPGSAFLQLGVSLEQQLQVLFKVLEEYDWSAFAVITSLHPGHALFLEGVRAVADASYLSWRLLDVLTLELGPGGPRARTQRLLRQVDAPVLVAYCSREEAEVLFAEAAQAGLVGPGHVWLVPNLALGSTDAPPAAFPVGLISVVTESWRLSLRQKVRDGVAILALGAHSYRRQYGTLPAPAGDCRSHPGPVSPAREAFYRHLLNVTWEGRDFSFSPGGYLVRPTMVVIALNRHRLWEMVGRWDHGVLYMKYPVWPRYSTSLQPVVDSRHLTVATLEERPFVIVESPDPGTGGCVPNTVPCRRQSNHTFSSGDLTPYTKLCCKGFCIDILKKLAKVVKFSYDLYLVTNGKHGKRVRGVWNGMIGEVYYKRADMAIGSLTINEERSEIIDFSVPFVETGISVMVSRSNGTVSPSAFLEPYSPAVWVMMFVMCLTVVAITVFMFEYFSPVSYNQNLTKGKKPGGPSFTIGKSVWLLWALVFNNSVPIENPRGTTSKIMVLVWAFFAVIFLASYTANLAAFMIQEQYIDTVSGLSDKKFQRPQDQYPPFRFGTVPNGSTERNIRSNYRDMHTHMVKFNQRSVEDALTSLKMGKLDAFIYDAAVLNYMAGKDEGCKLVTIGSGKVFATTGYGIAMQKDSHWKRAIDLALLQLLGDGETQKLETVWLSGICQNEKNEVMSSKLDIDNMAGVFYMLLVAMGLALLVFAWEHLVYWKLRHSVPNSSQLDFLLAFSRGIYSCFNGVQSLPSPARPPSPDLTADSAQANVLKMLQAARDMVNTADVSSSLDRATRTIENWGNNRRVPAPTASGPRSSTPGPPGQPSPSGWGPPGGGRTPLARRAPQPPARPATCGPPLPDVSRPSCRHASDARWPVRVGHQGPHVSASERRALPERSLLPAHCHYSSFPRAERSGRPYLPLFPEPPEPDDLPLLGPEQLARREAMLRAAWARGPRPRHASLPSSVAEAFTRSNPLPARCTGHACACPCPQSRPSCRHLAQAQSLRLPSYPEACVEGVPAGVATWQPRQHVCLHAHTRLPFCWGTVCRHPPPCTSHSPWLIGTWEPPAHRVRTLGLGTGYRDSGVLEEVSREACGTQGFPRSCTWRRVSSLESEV
Glutamate receptor 1, sequence (P19490 whole entry, the tested form may be a part): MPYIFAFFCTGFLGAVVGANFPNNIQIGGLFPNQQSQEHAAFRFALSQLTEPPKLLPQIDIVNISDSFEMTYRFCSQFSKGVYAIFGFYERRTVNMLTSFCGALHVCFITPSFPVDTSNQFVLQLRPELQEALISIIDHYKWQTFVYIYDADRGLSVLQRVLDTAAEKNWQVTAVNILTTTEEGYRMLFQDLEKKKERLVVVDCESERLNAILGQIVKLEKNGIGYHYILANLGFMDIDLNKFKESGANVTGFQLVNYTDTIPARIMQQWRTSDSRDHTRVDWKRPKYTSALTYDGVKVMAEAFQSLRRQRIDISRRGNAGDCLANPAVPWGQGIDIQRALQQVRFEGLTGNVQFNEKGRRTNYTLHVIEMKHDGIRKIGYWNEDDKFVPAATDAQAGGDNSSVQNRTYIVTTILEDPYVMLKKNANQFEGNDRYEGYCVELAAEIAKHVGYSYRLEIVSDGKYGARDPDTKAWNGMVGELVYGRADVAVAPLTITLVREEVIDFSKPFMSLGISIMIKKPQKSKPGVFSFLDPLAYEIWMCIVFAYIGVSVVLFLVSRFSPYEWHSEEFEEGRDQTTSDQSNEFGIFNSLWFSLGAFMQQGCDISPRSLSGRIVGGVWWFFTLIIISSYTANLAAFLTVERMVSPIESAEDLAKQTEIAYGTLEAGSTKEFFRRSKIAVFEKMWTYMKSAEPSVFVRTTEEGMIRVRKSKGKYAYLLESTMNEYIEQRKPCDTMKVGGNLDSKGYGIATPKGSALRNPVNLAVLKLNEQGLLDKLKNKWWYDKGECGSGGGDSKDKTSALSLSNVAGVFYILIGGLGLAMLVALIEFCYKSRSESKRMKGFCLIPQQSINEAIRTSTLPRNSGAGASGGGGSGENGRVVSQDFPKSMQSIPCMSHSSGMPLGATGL
Glutamate receptor ionotropic, kainate 2, sequence (P42260 whole entry): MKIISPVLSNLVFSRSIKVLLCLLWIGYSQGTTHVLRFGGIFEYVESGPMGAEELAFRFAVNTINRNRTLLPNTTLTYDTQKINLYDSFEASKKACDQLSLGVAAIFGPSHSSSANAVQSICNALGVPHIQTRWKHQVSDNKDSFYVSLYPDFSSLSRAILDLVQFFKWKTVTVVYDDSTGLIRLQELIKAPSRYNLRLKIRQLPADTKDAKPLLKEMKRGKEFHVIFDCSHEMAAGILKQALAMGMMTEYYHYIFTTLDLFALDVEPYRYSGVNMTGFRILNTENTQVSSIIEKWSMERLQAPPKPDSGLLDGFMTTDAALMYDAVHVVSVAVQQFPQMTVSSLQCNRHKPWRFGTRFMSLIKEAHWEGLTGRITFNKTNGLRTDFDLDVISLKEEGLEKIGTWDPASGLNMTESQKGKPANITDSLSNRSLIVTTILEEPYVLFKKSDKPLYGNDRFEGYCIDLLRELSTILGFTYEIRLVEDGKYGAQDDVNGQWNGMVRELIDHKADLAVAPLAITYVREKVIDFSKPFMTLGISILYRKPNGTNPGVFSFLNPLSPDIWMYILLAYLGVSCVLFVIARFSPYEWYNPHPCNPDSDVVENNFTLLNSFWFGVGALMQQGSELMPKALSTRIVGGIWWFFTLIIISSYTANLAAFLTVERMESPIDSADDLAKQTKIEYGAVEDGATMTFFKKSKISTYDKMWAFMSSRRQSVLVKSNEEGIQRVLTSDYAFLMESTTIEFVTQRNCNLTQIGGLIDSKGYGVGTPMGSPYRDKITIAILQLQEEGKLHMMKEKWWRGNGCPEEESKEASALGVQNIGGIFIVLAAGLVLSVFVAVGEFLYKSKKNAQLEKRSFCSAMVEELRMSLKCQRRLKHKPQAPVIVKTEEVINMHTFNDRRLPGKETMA

Row | Structure (SMILES) | IC50 [1] [µM] | Ratio IC50 (Rattus norvegicus [2]) | IC50 [3] [µM] | IC50 [4] [µM] | IC50 (Glutamate receptor 1) [µM] | IC50 [5] | IC50 [6] [µM] | Ratio IC50 (Rattus norvegicus [7])
1 | COc1ccccc1-n1c(/C=C/c2cccc([N+](=O)[O-])c2)nc2ccccc2c1=O | > 300 | 1 | > 300 | > 300 | > 300 | Not Active | – | –
2 | O=C(O)c1cccc(-n2c(/C=C/c3ccccc3[N+](=O)[O-])nc3ccccc3c2=O)c1 | 17 | – | 8 | 7 | 5 | Not Active | 20 | –
3 | COc1cccc(-n2c(/C=C/c3ccccc3[N+](=O)[O-])nc3ccccc3c2=O)c1 | > 300 | 1 | > 300 | > 300 | > 300 | Not Active | – | –
4 | COc1ccccc1-n1c(/C=C/c2ccc([N+](=O)[O-])cc2)nc2ccccc2c1=O | > 300 | 1 | > 300 | 290 | > 300 | Not Active | > 300 | > 1
5 | COc1ccc(-n2c(/C=C/c3ccc([N+](=O)[O-])cc3)nc3ccccc3c2=O)cc1 | > 300 | – | 181 | 221 | > 300 | Not Active | 98 | –
6 | O=C(O)c1ccccc1-n1c(/C=C/c2ccc([N+](=O)[O-])cc2)nc2ccccc2c1=O | > 300 | – | > 300 | 278 | > 300 | Not Active | 197 | –
7 | COc1cccc(-n2c(/C=C/c3cccc([N+](=O)[O-])c3)nc3ccccc3c2=O)c1 | > 300 | 2 | 205 | 186 | > 300 | Not Active | 262 | 2
8 | O=C(O)c1ccc(-n2c(/C=C/c3ccccc3[N+](=O)[O-])nc3ccccc3c2=O)cc1 | 11 | – | 8 | – | – | Not Active | 17 | –
9 | COc1ccccc1-n1c(/C=C/c2ccccc2[N+](=O)[O-])nc2ccccc2c1=O | 4 | – | 4 | 5 | 14 | Not Active | 7 | –
10 | O=C(O)c1ccccc1-n1c(/C=C/c2cccc([N+](=O)[O-])c2)nc2ccccc2c1=O | > 300 | – | 258 | 148 | > 300 | Not Active | 235 | –
11 | O=C(O)c1ccc(-n2c(/C=C/c3ccc([N+](=O)[O-])cc3)nc3ccccc3c2=O)cc1 | 64 | – | 15 | 15 | > 300 | Not Active | 93 | –
12 | COc1ccc(-n2c(/C=C/c3ccccc3[N+](=O)[O-])nc3ccccc3c2=O)cc1 | > 300 | – | 143 | 125 | 223 | Not Active | – | –
13 | O=C(O)c1cccc(-n2c(/C=C/c3cccc([N+](=O)[O-])c3)nc3ccccc3c2=O)c1 | 100 | – | 19 | 15 | 32 | Not Active | 69 | –
14 | O=C(O)c1ccc(-n2c(/C=C/c3ccc(OC(F)F)cc3)nc3ccccc3c2=O)cc1 | 73 | 9 | 33 | 22 | 208 | – | 89 | 3
15 | O=C(O)c1cccc(-n2c(/C=C/c3cccnc3)nc3ccc(I)cc3c2=O)c1 | 45 | 16 | 7 | 4 | 64 | – | 49 | 11
16 | O=C(O)c1ccc(-n2c(/C=C/c3ccc(N4CCOCC4)cc3)nc3ccccc3c2=O)cc1 | > 300 | 1 | 284 | 171 | > 300 | – | 122 | 1
17 | O=c1c2cc(I)ccc2nc(/C=C/c2cccnc2)n1-c1ccc([N+](=O)[O-])cc1 | > 300 | 1 | 204 | 218 | > 300 | – | > 300 | 1
18 | CCCc1ccc2nc(/C=C/c3cccc([N+](=O)[O-])c3)n(-c3ccc(C(=O)O)cc3)c(=O)c2c1 | 28 | 13 | 3 | 4 | 50 | – | 18 | 7
19 | Cc1ccc2nc(/C=C/c3ccccc3)n(-c3ccc(C(=O)O)cc3)c(=O)c2c1 | 39 | 1 | 22 | 26 | 21 | – | 25 | 2
20 | CC(C)c1ccc2nc(/C=C/c3cccc([N+](=O)[O-])c3)n(-c3ccc(C(=O)O)cc3)c(=O)c2c1 | 101 | 29 | 6 | 7 | 200 | – | 98 | 14
21 | COC(=O)c1cccc(/C=C/c2nc3ccc(OC)cc3c(=O)n2-c2ccc(C(=O)O)cc2)c1 | 80 | 7 | 15 | 6 | 41 | – | 39 | 13
22 | O=C(O)c1ccc(-n2c(/C=C/c3cccc([N+](=O)[O-])c3)nc3cc4ccccc4cc3c2=O)cc1 | 11 | 2 | 2 | 2 | 4 | – | 5 | 6
23 | COc1ccc(-n2c(/C=C/c3cccc([N+](=O)[O-])c3)nc3ccccc3c2=O)cc1 | > 300 | – | 152 | 168 | 178 | Not Active | > 300 | –
24 | COc1cccc(-n2c(/C=C/c3ccc([N+](=O)[O-])cc3)nc3ccccc3c2=O)c1 | > 300 | 1 | > 300 | > 300 | > 300 | Not Active | – | –
25 | COc1ccccc1-n1c(/C=C/c2cccnc2)nc2ccc(I)cc2c1=O | 31 | 66 | 3 | 3 | 199 | – | 30 | 10
26 | O=C(O)c1ccc(-n2c(/C=C/c3cccc([N+](=O)[O-])c3)nc3ccc(I)cc3c2=O)cc1 | 18 | 52 | 1 | 0.6 | 31 | – | 6 | 18
27 | O=C(O)c1cccc(-n2c(/C=C/c3ccc([N+](=O)[O-])cc3)nc3ccccc3c2=O)c1 | 135 | – | 33 | 27 | > 300 | Not Active | 177 | –
28 | O=c1c2ccccc2nc(/C=C/c2cccnc2)n1-c1ccccc1 | 40 | 2 | 140 | 35 | 74 | – | 51 | 1
